Rows were chosen to be rich in hits. Some 4.1% of all compounds tested hit in one or more screens of this group.
hERG rescue: shields human hERG channel from block by proarrhythmic agents; Q12809; CHO-hERG, FluxOR thallium flux, dofetilide IC70 present; activation (rescue from dofetilide block), less the hit threshold, % at 10 µM; 310,000 compounds, 0.51% hits;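 active means activation above the mean of controls blocked by dofetilide plus 5 SD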;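 further: thallium influx through hERG after potassium depolarization seen as dye fluorescence rise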
KCNQ1 pot: human KCNQ1 channel potentiation or activation; CHO-K1 KCNQ1, thallium flux FluxOR fluorescence; hits give high values; B-score at 10 µM; 310,000 compounds, 0.35% hits; AID 2648;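 active means fluorescence ratio B-score, a plate-corrected score, at least three library SD, with initial intensity B-score within 5 SD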
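Doses: Single concentration per compound, DMSO matched to controls | Test system: KCNQ1-transfected CHO-K1 cells | Timing: 90 min dye loading and 20 min compound exposure, both at room temperature | Measured by: Kinetic FluxOR thallium fluorescence, 10-s 1-Hz baseline, 110-s post-stimulus read | Medium: Assay buffer with matched DMSO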
KCNK3 block: human KCNK3 channel inhibition, primary screen; O14649; 340,000 compounds, 0.84% hits; B-score at 10 µM; CHO-KCNK3 thallium flux, FluxOR fluorescence; hits give low values;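 active means B-score under library mean minus 4 SD, starting fluorescence ratio at most library mean plus 5 SD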;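 further: more negative B-score means stronger inhibition of thallium flux through KCNK3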
Cl transport mod: modulators of human KCC2 chloride dependent transport. Q9H2X9. 190,000 compounds, 2.2% hits. B-score of Tl+ flux slope (higher = more flux/activation; lower = inhibition) at 10 µM. KCC2 cells, thallium flux FluoZin-2 fluorescence. AID 1456;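 active means thallium flux slope and its plate-corrected score both differing from the plate sample mean at a set confidence after two filtering rounds, in either direction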;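 further: slope of fluorescence scaled to starting intensity during 10 to 20 s after thallium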
KCNQ1 block: human KCNQ1 channel inhibition. CHO-K1 KCNQ1, FluxOR thallium flux fluorescence; hits give high values. B-score at 10 µM. 310,000 compounds, 1.3% hits;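 active means compounds whose thallium flux B-score, printed positive for inhibition, exceeds three library SD while starting fluorescence stays within three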;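 further: channel opened by potassium depolarization with thallium stimulus after 20 min compound exposure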
KCNK9 inh: human KCNK9 channel inhibition. Q9NPC2. HEK293 KCNK9, FluxOR thallium flux fluorescence; hits give low values. B-score at 10 µM. 310,000 compounds, 1.2% hits. AID 488922;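 active means ratio B-score over 3 SD below the library mean, with starting fluorescence within 5 SD of its mean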;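 further: negative B-score means less thallium flux so channel inhibition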
KCNQ1 block val: confirmation of human KCNQ1 potassium channel inhibitors; shares compounds with KCNQ1 block; KCNQ1 cell line, FluxOR thallium flux fluorescence; inhibition, % at 10 µM; 1,600 compounds, 93% hits; AID 588353;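 active means primary screen active, with duplicate mean exceeding buffer control mean plus 3 SD of buffer wells, cut at about 28% in these data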;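 further: 0% = buffer control ratio and 100% = XE991 inhibitor control ratio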
CHO Tl flux: KCNQ1 inhibitor counter-screen hit in parental CHO cells; shares compounds with KCNQ1 block; parental CHO-K1, FluxOR thallium flux fluorescence ratio; hits give low values; zero means no signal rise above baseline; fluorescence ratio (Tl flux) at 10 µM; 1,600 compounds, 21% hits;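 active means mean of duplicate thallium-flux fluorescence ratios in parental host cells more than 5 SD below the buffer control mean, cut at about 0.38 in these data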;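 further: ratio is peak minus minimum fluorescence divided by baseline fluorescence; actives read low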
KCNQ2 inh: selectivity of KCNQ1 inhibitors: inhibition of rat KCNQ2 channel | shares compounds with KCNQ1 block | KCNQ2 cells, FluxOR thallium flux fluorescence | inhibition, % at 10 µM | 1,600 compounds, 71% hits;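 active means mean percent inhibition of the KCNQ2 thallium signal more than 5 SD above the buffer-only control wells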;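 further: KCNQ2 expressed in CHO cells; 0% = buffer control wells and 100% = XE-991 inhibitor control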
KCNQ1 KCNE1 spec: selectivity of KCNQ1 inhibitors: inhibition of human KCNQ1/KCNE1 channel; shares compounds with KCNQ1 block; inhibition, % at 10 µM; 1,600 compounds, 77% hits; KCNQ1/KCNE1 cells, FluxOR thallium flux fluorescence;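 active means mean percent inhibition of duplicate wells above the buffer-only control mean plus 3 SD of those controls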;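 further: 0% = buffer only wells and 100% = XE-991 inhibitor control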
Starred values were filed as active, the others as inactive; i = inactive; · = no result shown; + = active, no number.

SMILES	hERG rescue	KCNQ1 pot	KCNK3 block	Cl transport mod	KCNQ1 block	KCNK9 inh	KCNQ1 block val	CHO Tl flux	KCNQ2 inh	KCNQ1 KCNE1 spec
C=CCN(Cc1ccc(Cl)s1)C(=O)c1ccc(F)c(S(=O)(=O)N2CCOCC2)c1	·	·	i	·	·	·	·	·	·	·
O=C1C(CO)C(CO)C(CO)C1CO (configuration not stated)	·	·	i	·	·	·	·	·	·	·
CCN(c1ccccc1)S(=O)(=O)c1cc(NC(=O)CN2CCN(C)CC2)ccc1Cl	·	·	i	·	·	·	·	·	·	·
CC(CCc1ccccc1)NC(=O)c1ccc(NC(=O)c2ccccc2)cc1 (configuration not stated)	-8	i	i	-0.015	7*	i	67*	0.52	i	66%*
Cc1ccc(S(=O)(=O)NC(C)C(c2cccs2)N2CCN(c3ccccc3)CC2)cc1 (configuration not stated)	-5	i	i	-0.0082	7*	i	68*	0.45	89%*	92%*
CSc1cccc(CN2CCCC(CO)(Cc3cccc(Cl)c3)C2)c1 (configuration not stated)	-18	i	i	-0.6	7*	i	56*	0.41	101%*	86%*
Cc1ccc(C(OCC(O)CNCc2ccc(F)cc2)c2ccccc2)cc1 (configuration not stated)	-16	i	i	·	i	i	·	·	·	·
CC(C(=O)NCc1ccccc1)N1C(=O)c2ccccc2C1=O (configuration not stated)	-6	i	i	·	7*	i	28*	0.44	i	i
Cc1cc(C)c(-c2cc(NC(=O)CSc3n[nH]c(N)n3)n(-c3ccccc3)n2)cc1C	-15	i	i	0.79	7*	i	78*	0.45	89%*	128%*
COc1cccc(CNc2ccc(C)c(Cl)c2)c1	-4	i	i	0.14	i	i	·	·	·	·
c1ccc(CCCCN2C(Nc3ccccc3)=NC[C@@H]2Cc2ccccc2)cc1	·	·	i	·	·	·	·	·	·	·
S=C(NCc1ccc(Cl)c(Cl)c1)NCc1ccco1	-12	i	i	·	6*	i	70*	0.49	i	104%*
CN(C)CC(=O)Nc1cc(C(F)(F)F)ccc1Cl	-2	i	i	0.87	i	i	·	·	·	·
S=C(Nc1ccccc1Cl)Nc1ccc(Cl)cc1Cl	-9	i	i	·	i	i	·	·	·	·
O=C(CCN1CCCC1Cc1ccccc1)c1ccc2c(c1)OCCO2 (configuration not stated)	-11	i	i	-0.095	7*	i	82*	0.42	78%*	100%*
O=C(Nc1ccc(Cl)c(Cl)c1)Nc1ccccc1O	-20	i	i	-1.2	7*	i	72*	0.57	i	66%*
Cc1c(C(=O)NCCC2=CCCCC2)sc2ncnc(N3CCCCC3C)c12 (configuration not stated)	-17	i	i	·	8*	i	164*	0.33*	150%*	+
Fc1ccc(NC(=S)Nc2cccc(Cl)c2)cc1	-18	i	i	0.47	6*	i	48*	0.51	i	36%*
CCOc1cc(C2C(C(=O)OC)=C(C)N=C3SC(C)C(=O)N32)ccc1OC(C)=O (configuration not stated)	-3	i	i	0.4	i	i	·	·	·	·
O=C(CCN1CCC(c2ccccc2)C1)c1ccc2c(c1)OCCO2 (configuration not stated)	-16	i	i	·	6*	i	45*	0.43	60%*	56%*
Cc1ccc(S(=O)(=O)NC2=NCN(CCc3ccccc3)CN2)cc1	-3	i	i	·	i	i	·	·	·	·
O=C(Nc1cc(Cl)cc2c1-c1ccc(Cl)cc1C2O)C(Cl)Cl (configuration not stated)	·	·	i	·	·	·	·	·	·	·

Compound activity deposited in PubChem BioAssay by several laboratories.
